From ChEMBL document CHEMBL3997769, “Discovery and preclinical evaluation of 7-benzyl-N-(substituted)-pyrrolo[3,2-d]pyrimidin-4-amines as single agents with microtubule targeting effects along with triple-acting angiokinase inhibition as antitumor agents” (Bioorg Med Chem, 2017) come the findings set out here.

SMILES strings stand for the structures. pIC50: −log10 of the molar value.

In general, pIC50 refers to the IC50 on a negative log10 scale, so that one unit is a factor of ten.

The nature of experiment [1]: Inhibition of bovine brain tubulin assembly preincubated for 15 mins followed by GTP addition measured for 20 mins by spectrophotometric method. Also noted: species or system Bos taurus.
Another experiment concerns A-431. The experiment in a line: Cytotoxicity against human A431 cells. It counts as functional, cell-based.
The subject of a further experiment is Chorioallantoic membrane. The experiment in a line: Antiangiogenic activity in Leghorn chicken egg chorioallantoic membrane assessed as inhibition of human VEGF-165/bFGF-induced blood vessels formation measured after 40 hrs by microscopic method. It counts as functional, tissue-based. The following applies: Gallus gallus.
Experiment [2] relates to HeLa. The experiment in a line: Growth inhibition of human HeLa cells measured after 96 hrs by sulforhodamine B assay. It counts as functional, cell-based. The gist of the method: (§1)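 Exposed 96 h to varying compound concentrations in 0.5% DMSO. Cell protein measured by sulforhodamine B; IC50 = concentration halving the increase in cell protein versus untreated cultures.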
A general note: Sulforhodamine B stains cellular protein and so reports cell mass.

For experiment [3], the system named is HeLa. The experiment in a line: Growth inhibition of human HeLa cells over expressing beta3-tubulin measured after 96 hrs by sulforhodamine B assay. The experiment is classed as functional, cell-based. Summed up:
as §1

Another experiment concerns OVCAR-8. The experiment in a line: Growth inhibition of human OVCAR8 cells measured after 96 hrs by sulforhodamine B assay. It counts as functional, cell-based. The following applies: OVCAR-8, 96 h.
A further experiment has as its system NCI/ADR-RES. The experiment in a line: Growth inhibition of human NCI/ADR-RES cells over expressing Pgp measured after 96 hrs by sulforhodamine B assay. The experiment is classed as functional, cell-based.

As for `COc1ccc(N(C)c2nc(N)nc3c(Cc4ccccc4)c[nH]c23)cc1`, the pIC50 in experiment [1] is < 4.70; in the experiment on A-431, 6.15; in the experiment with Chorioallantoic membrane it was 5.64.
For the compound `CC(=O)O[C@H]1C(=O)[C@@]2(C)[C@H]([C@H](OC(=O)c3ccccc3)[C@]3(O)C[C@H](OC(=O)[C@H](O)[C@@H](NC(=O)c4ccccc4)c4ccccc4)C(C)=C1C3(C)C)[C@]1(OC(C)=O)CO[C@@H]1C[C@@H]2O` [PACLITAXEL], the pIC50 in the experiment with HeLa [2] was 8.28; in the experiment with HeLa [3], 7.80; in the experiment with OVCAR-8, 8.30; in the experiment on NCI/ADR-RES, 5.60.
